Laboratory results published in ChEMBL document CHEMBL2440007, “Design, synthesis and biological evaluation of N2,N4-disubstituted-1,1,3-trioxo-2H,4H-pyrrolo[1,2-b][1,2,4,6]thiatriazine derivatives as HIV-1 NNRTIs” (Bioorg Med Chem, 2013).

Assays:
[1] = Cytotoxicity against human MT4 cells after 5 days by MTT assay; format: cell-based
How it was run: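 Mock-infected MT-4 cells (6 × 10⁵ cells/mL) were exposed to serial fivefold compound dilutions. Viability was measured by MTT after 5 days.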

[2] = tested on: Human immunodeficiency virus 2; assay: Antiviral activity against HIV2 ROD infected in human MT4 cells assessed as protection against viral-induced cytotoxicity after 5 days by MTT assay; format: functional, organism-based; details: Human immunodeficiency virus 2, ISOLATE ROD, MT4, 120 h
How it was run: (§1)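 MT-4 cells were infected with HIV-1 IIIB or HIV-2 ROD stock at 100–300 CCID50 and exposed to serial fivefold compound dilutions, with untreated virus-infected and mock-infected controls. Cell viability was read by MTT after 5 days.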

[3] = tested on: Human immunodeficiency virus 1; assay: Antiviral activity against HIV1 3B infected in human MT4 cells assessed as protection against viral-induced cytotoxicity after 5 days by MTT assay; format: functional, organism-based; details: Human immunodeficiency virus 1, 3B, MT4, 120 h; how it was run: as §1
[4] = Selectivity index, ratio of CC50 for human MT4 cells to EC50 for HIV-1 3B infected in human MT4 cells; format: toxicity, cell-based; details: read-out: Ratio CC50/EC50
How it was run: (§2)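 Ratio CC50/EC50. Both values come from MTT viability of MT-4 cells read 5 days after infection with HIV-1 IIIB or HIV-2 ROD, or after mock infection for CC50.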

[5] = Selectivity index, ratio of CC50 for human MT4 cells to EC50 for HIV-2 ROD infected in human MT4 cells; format: toxicity, cell-based; details: read-out: Ratio CC50/EC50; how it was run: as §2
[6] = tested on: Human immunodeficiency virus 1; assay: Antiviral activity against HIV1; format: functional, organism-based
[7] = molecular target: Human immunodeficiency virus type 1 reverse transcriptase (Human immunodeficiency virus 1, UniProt Q72547); assay: Inhibition of HIV1 reverse transcriptase assessed as inhibition of biotinylated dUTP incorporation after 1 hr by ELISA
How it was run: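 Kit-based colorimetric ELISA. HIV-1 RT was incubated with template and DIG-dUTP, biotin-dUTP and dTTP, with or without inhibitor, for 1 h at 37 °C. Product was captured on streptavidin plates for 1 h at 37 °C, then anti-DIG-POD for 1 h at 37 °C, and ABTS was developed at 25 °C. A405 was read and percent inhibition calculated.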

SMILES | CC50 at 120 h [1] [µM] | EC50 [2] [µM] | EC50 [3] [µM] | selectivity ratio [4] | selectivity ratio [5] | EC50 [6] [µM] | IC50 [7] [µM]
O=C1N(Cc2ccc(Cl)cc2Cl)c2cccn2S(=O)(=O)N1Cc1ccccc1 | 218 | > 273 | > 218 | < 1 | < 1 | – | –
O=C1N(Cc2ccc(Cl)cc2Cl)c2cccn2S(=O)(=O)N1Cc1cccc(F)c1 | 249 | > 275 | > 249 | < 1 | 1 | – | –
O=C1N(Cc2ccc(Cl)cc2Cl)c2cccn2S(=O)(=O)N1Cc1cccc(Br)c1 | > 243 | > 243 | > 243 | – | 1 | – | –
Cn1ncc2c1N(Cc1ccccc1Cl)S(=O)(=O)N(Cc1ccccc1)C2=O | – | – | – | – | – | > 20 | –
O=C1N(Cc2ccccc2Br)c2cccn2S(=O)(=O)N1Cc1ccccc1 | 226 | > 226 | 30 | 8 | < 1 | – | –
O=C1N(Cc2cccc(Cl)c2)c2cccn2S(=O)(=O)N1Cc1cccc(F)c1 | 208 | > 212 | 7.2 | 29 | < 1 | – | –
N#CCN1C(=O)N(Cc2ccccc2)S(=O)(=O)n2cccc21 | 180 | > 180 | > 187 | < 1 | < 1 | – | –
Cn1ncc2c1S(=O)(=O)N(Cc1ccccc1)C(=O)N2Cc1ccccc1Cl | – | – | – | – | – | > 300 | –
N#Cc1ccccc1CN1C(=O)N(Cc2cccc(F)c2)S(=O)(=O)n2cccc21 | > 305 | > 305 | 5.6 | > 55 | 1 | – | 58.3
O=C1N(Cc2ccccc2Cl)c2cccn2S(=O)(=O)N1Cc1cccc(F)c1 | 231 | > 262 | 11 | 21 | < 1 | – | –
N#Cc1cccc(CN2C(=O)N(Cc3ccccc3)S(=O)(=O)n3cccc32)c1 | > 318 | > 318 | 6.5 | > 49 | 1 | – | –
Cc1ccc(CN2C(=O)N(Cc3ccccc3)S(=O)(=O)n3cccc32)cc1 | 241 | > 241 | > 241 | < 1 | < 1 | – | –
Nc1ccn([C@@H]2CS[C@H](CO)O2)c(=O)n1 [LAMIVUDINE] | > 87 | 5.9 | 1.8 | > 47 | > 15 | – | –
N#CCN1C(=O)N(Cc2cccc(F)c2)S(=O)(=O)n2cccc21 | 172 | > 187 | 34 | 5 | < 1 | – | –
O=C1N(Cc2ccccc2)c2cccn2S(=O)(=O)N1Cc1ccccc1 | 196 | > 267 | 43 | 5 | < 1 | – | –
O=C1N(C/C=C/c2ccccc2)c2cccn2S(=O)(=O)N1Cc1ccccc1 | > 318 | > 318 | > 318 | – | 1 | – | –

SMILES | CC50 at 120 h [1] [µM] | EC50 [2] [µM] | EC50 [3] [µM] | selectivity ratio [4] | selectivity ratio [5] | EC50 [6] [µM] | IC50 [7] [µM]
C=CCN1C(=O)N(Cc2ccccc2)S(=O)(=O)n2cccc21 | > 802 | > 802 | > 802 | > 1 | < 1 | – | –
O=C1N(Cc2cccc(Cl)c2)c2cccn2S(=O)(=O)N1Cc1ccccc1 | 196 | > 239 | 40 | 5 | < 1 | – | –
Nc1ccn([C@H]2CC[C@@H](CO)O2)c(=O)n1 [ZALCITABINE] | > 95 | – | – | > 68 | – | – | –
O=C1N(Cc2ccccc2Cl)c2cccn2S(=O)(=O)N1Cc1ccccc1 | 291 | > 311 | 23 | 12 | 1 | – | –
O=C1N(Cc2ccccc2Cl)c2cccn2S(=O)(=O)N1Cc1cccc(Br)c1 | > 260 | > 260 | 18 | > 14 | 1 | – | –
O=C1N(Cc2ccccc2)c2cccn2S(=O)(=O)N1Cc1cccc(F)c1 | 288 | > 324 | 52 | 6 | 1 | – | –
O=C1N(Cc2ccc(Cl)cc2Cl)c2cccn2S(=O)(=O)N1Cc1cccc(Cl)c1 | 251 | > 265 | > 251 | < 1 | 1 | – | –
O=C1N(Cc2ccccc2Cl)c2cscc2S(=O)(=O)N1Cc1ccccc1 | > 119 | – | – | > 119 | – | 0.01 | –
N#Cc1ccccc1CN1C(=O)N(Cc2ccccc2)S(=O)(=O)n2cccc21 | > 318 | > 318 | 5.1 | > 63 | 1 | – | 56.9
N#Cc1ccccc1CN1C(=O)N(Cc2cccc(Cl)c2)S(=O)(=O)n2cccc21 | > 293 | > 293 | 8.9 | > 33 | 1 | – | –
O=C1N(Cc2ccccc2Br)c2cccn2S(=O)(=O)N1Cc1cccc(F)c1 | > 269 | > 269 | 29 | > 9 | 1 | – | –
Cc1ccnc2c1NC(=O)c1cccnc1N2C1CC1 [NEVIRAPINE] | > 15 | – | – | – | – | – | –
CC(C)=CCN1C(=O)N(Cc2ccccc2)S(=O)(=O)n2cccc21 | 226 | > 226 | 25 | 9 | < 1 | – | –
N#CCN1C(=O)N(Cc2ccccc2)S(=O)(=O)c2cscc21 | 503 | – | – | 559 | – | – | –
O=C1N(Cc2ccc(F)cc2)c2cccn2S(=O)(=O)N1Cc1ccccc1 | 150 | > 150 | > 190 | < 1 | < 1 | – | –
